Calls of active or inactive are those of the source. No cut-off for these calls is given here.
Experiments:
[1] = target: T1, GABA-A receptor; anion channel (Rattus norvegicus) (UniProt O09028+P15431+P18506+P18508+P19969+P20236+P23574+P23576+P28471+P28473+P30191+P62813+P63079+P63138+Q91ZM7+Q9ES14); assay: Modulation of GABAA receptor in electrically stimulated Sprague-Dawley rat dentate gyrus hippocampal granule neurons assessed as GABA induced IPSC amplitude at 10 uM at holding potential of -65 mV by whole-cell patch-clamp method; assay type: protein-complex assay
Summary of the method: (§1)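 Rat dentate gyrus granule cells gave evoked IPSCs. Stimulus intensity was set at the start of each recording to give about 30% of maximal amplitude, and bicuculline (20 μM) suppression confirmed GABAAR mediation. IPSCs were recorded before and after perfusion of 10 μM compound, and results are given as percent change from baseline (means ± SEM, n = cells).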

[2] = target: T1, GABA-A receptor; anion channel (Rattus norvegicus); assay: Activation of GABAA receptor in Sprague-Dawley rat dentate gyrus hippocampal granule neurons assessed as holding current at 10 uM by whole-cell patch-clamp method; assay type: protein-complex assay
Summary of the method: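 Rat dentate gyrus granule cells. Holding current was monitored with no electrical stimulation, before and after perfusion of 10 μM compound, to test for direct GABAAR activation.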

[3] = target: T1, GABA-A receptor; anion channel (Rattus norvegicus); assay: Modulation of GABAA receptor in electrically stimulated Sprague-Dawley rat dentate gyrus hippocampal granule neurons assessed as decrease in GABA induced IPSC amplitude at 10 uM at holding potential of -65 mV by whole-cell patch-clamp method relative to control; assay type: protein-complex assay; summary of the method: as §1
[4] = target: T1, GABA-A receptor; anion channel (Rattus norvegicus); details: Sprague-Dawley, 20 uM
[5] = target: T1, GABA-A receptor; anion channel (Rattus norvegicus); assay: Modulation of GABAA receptor in electrically stimulated Sprague-Dawley rat dentate gyrus hippocampal granule neurons assessed as increase in GABA induced IPSC amplitude at 10 uM at holding potential of -65 mV by whole-cell patch-clamp method relative to control; assay type: protein-complex assay; summary of the method: as §1
[6] = target: T1, GABA-A receptor; anion channel (Rattus norvegicus); assay: Modulation of GABAA receptor in electrically stimulated Sprague-Dawley rat dentate gyrus hippocampal granule neurons assessed as maximal potentiation of GABA induced IPSC amplitude at 100 uM at holding potential of -65 mV by whole-cell patch-clamp method relative to control; assay type: protein-complex assay
[7] = target: GABA-A receptor; anion channel; assay: Modulation of GABAA receptor in electrically stimulated Sprague-Dawley rat dentate gyrus hippocampal granule neurons assessed as potentiation of GABA induced IPSC amplitude at holding potential of -65 mV by whole-cell patch-clamp method; assay type: protein-complex assay

SMILES | Activity [1] | Activity [2] | inhibition [3] [%] | also measured
CC1=C(CO)C(=O)O[C@@H]([C@@H](C)[C@H]2CC[C@H]3[C@@H]4C[C@H]5O[C@]56[C@@H](O)C=CC(=O)[C@]6(C)[C@H]4CC[C@]23C)C1 | inactive | inactive |  | 
CCCCCCCCCCCCCCCCCCOC(=O)/C=C/c1ccc(O)c(OC)c1 |  | inactive | 35.8 | 
COc1cc(/C=C/C(=O)OCCCCCOC(=O)/C=C/c2ccc(O)c(OC)c2)ccc1O | inactive | inactive |  | 
CC1=C(C)C(=O)O[C@@H]([C@](C)(O)[C@H]2CC[C@H]3[C@@H]4C=CC5=CC=CC(=O)[C@]5(C)[C@H]4CC[C@]23C)C1 |  | inactive | 28.6 | 
CN1CCc2cc3c(cc2[C@H]1[C@@H]1OC(=O)c2c1ccc1c2OCO1)OCO3 |  |  |  | inhibition [4]: Active
CC1=C(CO)C(=O)O[C@@H]([C@H](C)[C@H]2CC[C@H]3[C@@H]4C=CC5=CC=CC(=O)[C@]5(C)[C@H]4CC[C@]23C)C1 | inactive | inactive |  | 
CC1=C(C)C(=O)O[C@@H]([C@@](C)(O)[C@H]2CC[C@H]3[C@@H]4[C@@H]5O[C@@H]5[C@@]5(O)CC=CC(=O)[C@]5(C)[C@H]4CC[C@]23C)C1 |  | inactive | 20.8 | 
CC1=C(C)C(=O)O[C@@H]([C@H](C)[C@H]2CC[C@H]3[C@@H]4[C@@H]5O[C@@H]5[C@@]5(O)CC=CC(=O)[C@]5(C)[C@H]4CC[C@]23C)C1 |  | inactive |  | Activity [5]: 29.4%
CCCCCCCCCCCCCCCCCCCOC(=O)/C=C/c1ccc(O)c(OC)c1 |  | inactive | 36.5 | 
CCCCCCCCCCCCCCCCCCCCCOC(=O)/C=C/c1ccc(O)c(OC)c1 |  | inactive |  | Activity [6]: 74%; EC50 [7]: 7.9 µM; Activity [5]: 48.2%

From ChEMBL document CHEMBL4373689, “Ferulic Acid Esters and Withanolides: In Search of Withania somnifera GABAA Receptor Modulators” (J Nat Prod, 2019)
